Published values of several laboratories.
Protocols differ between the studies behind these lines.
Target: Ephrin type-A receptor 8 (EPHA8, Homo sapiens, UniProt P29322)
Residues used in one study (P29322 28-1005): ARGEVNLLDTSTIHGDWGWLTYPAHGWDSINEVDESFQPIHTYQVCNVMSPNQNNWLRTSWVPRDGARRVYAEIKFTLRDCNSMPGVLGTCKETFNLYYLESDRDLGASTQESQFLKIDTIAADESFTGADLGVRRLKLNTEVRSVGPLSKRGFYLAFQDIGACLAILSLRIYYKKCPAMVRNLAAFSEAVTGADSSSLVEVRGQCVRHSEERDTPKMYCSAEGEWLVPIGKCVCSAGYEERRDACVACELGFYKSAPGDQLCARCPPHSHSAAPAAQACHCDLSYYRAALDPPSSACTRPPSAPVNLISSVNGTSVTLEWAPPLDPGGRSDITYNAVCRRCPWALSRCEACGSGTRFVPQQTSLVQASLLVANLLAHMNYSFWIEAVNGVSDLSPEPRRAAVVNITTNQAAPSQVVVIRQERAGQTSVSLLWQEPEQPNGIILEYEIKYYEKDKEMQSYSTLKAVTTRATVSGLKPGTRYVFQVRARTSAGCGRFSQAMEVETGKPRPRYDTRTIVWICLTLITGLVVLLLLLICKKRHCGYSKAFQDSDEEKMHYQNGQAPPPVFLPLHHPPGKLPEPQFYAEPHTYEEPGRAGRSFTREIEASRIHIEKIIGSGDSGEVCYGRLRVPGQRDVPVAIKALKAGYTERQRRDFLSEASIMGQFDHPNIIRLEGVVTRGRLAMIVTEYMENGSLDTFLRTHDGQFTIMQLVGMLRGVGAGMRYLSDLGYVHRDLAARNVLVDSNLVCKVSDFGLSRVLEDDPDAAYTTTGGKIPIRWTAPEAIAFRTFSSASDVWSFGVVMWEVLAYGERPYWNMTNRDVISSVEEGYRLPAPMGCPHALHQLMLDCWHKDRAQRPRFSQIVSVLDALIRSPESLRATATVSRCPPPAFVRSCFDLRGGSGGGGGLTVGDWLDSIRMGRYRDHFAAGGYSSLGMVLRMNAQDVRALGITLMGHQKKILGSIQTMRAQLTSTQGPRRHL

SMILES	read-out	technique	concentration	remaining binding [%]
NS(=O)(=O)c1cc(NC(=O)C2(c3ccccc3Cl)CC2)ccc1Oc1cccc(Cl)c1	cell-free assay	competition with immobilised ligand	1 µM	80
C=CC(=O)N1CCC(C(=O)NCC(=O)N2CCN(c3nc(-c4cnc(N)nc4C(F)F)nc(N4CCOCC4)n3)CC2)CC1	binding	competition with immobilised ligand	1 µM	100
Cc1cnc(Nc2ccc(C(=O)N3CCC(N4CCCC4)CC3)cc2)nc1-c1cc2ccccc2s1	binding	competition with immobilised ligand	1 µM	100
Cc1nc(C2CCN(C(=O)c3ccc(OC(F)(F)F)cc3N)CC2)c2ncc(N3CCN(C)CC3)cc2n1	cell-free assay	competition with immobilised ligand	1 µM	98
COc1cnc(Nc2cccc(S(N)(=O)=O)c2)nc1N1CCN(c2ccccc2)CC1	binding	competition with immobilised ligand	1 µM	96
c1cnn2ncc(-c3ccnc(N4CCC45COC5)n3)c2c1	binding	–	1 µM	89
Nc1ncc2c(n1)-c1c([nH]c3ccc(C#CC4CC4)cc13)CCCC2	binding	competition with immobilised ligand	1 µM	89
COc1cnc(Nc2cccc(S(N)(=O)=O)c2)nc1N1CCN(c2ccccc2)C(=O)C1	binding	competition with immobilised ligand	1 µM	100
c1cncc(-c2cccc(Nc3nccc(NC4CCCCC4)n3)c2)c1	binding	competition with immobilised ligand	10 µM	100
O=C(NCC1CCOCC1)c1n[nH]cc1NC(=O)c1c(F)cccc1F	binding	competition with immobilised ligand	1 µM	100
CC1=C(C#N)C(c2ccc3c(c2)c(NC(=O)c2ccccc2C)nn3C)C(C#N)=C(C)N1	cell-free assay	competition with immobilised ligand	1 µM	100
O=C(NCCCN1CCOCC1)c1ccc(Nc2nccc(-c3cc4ccccc4s3)n2)cc1	binding	competition with immobilised ligand	1 µM	96
COc1ccnn2ncc(-c3ccnc(N(C)C)n3)c12	binding	–	1 µM	100
CCOC(=O)c1cc2cc(-c3cc(C(=O)NCc4ccc(C(=O)O)cc4)nn3C)ccc2[nH]1	cell-free assay	competition with immobilised ligand	0.1 µM	100
CN(C)c1nccc(-c2cnc3ncccn23)n1	binding	–	1 µM	79
O=C(c1ccc(Nc2ncc(Cl)c(-c3ccc(Cl)s3)n2)cc1)N1CCC(N2CCCC2)CC1	binding	competition with immobilised ligand	1 µM	91
CC(=O)C1=C(C)N(c2cccc(C(F)(F)F)c2)C(=O)N[C@@H]1c1ccc(C#N)nc1	cell-free assay	competition with immobilised ligand	1 µM	100
N[C@@H]1CCN(c2nccc(-c3cnn4ncccc34)n2)C1	binding	–	1 µM	100
Cc1noc([C@H]2C[C@@H](c3ccc(C(F)(F)F)cc3)CN(C(=O)N3CCS(=O)(=O)C3)C2)n1	cell-free assay	competition with immobilised ligand	1 µM	100
CN(C)c1nccc(-c2cnn3ncccc23)n1	binding	–	1 µM	100
